The results in this text go back to ChEMBL document CHEMBL1944618, “Synthesis and antifungal activity of a new series of 2-(1H-imidazol-1-yl)-1-phenylethanol derivatives” (Eur J Med Chem, 2012).

In brackets after ≈: the same amount, converted by molar mass.

Data set [1] has as its system Candida albicans. As to the kind of experiment: Antifungal activity against Candida albicans after 48 hrs by M27-A3 CLSI method. The data set is classed as functional. The essentials: (§1)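 Broth microdilution in RPMI 1640, two-fold serial dilutions, final test range 0.125–64 µg mL-1 (fluconazole reference 0.0078–128 µg mL-1). Inoculum 1.0×10^3–1.5×10^3 cells mL-1 from yeasts grown 24 h at 35 °C on Sabouraud dextrose agar. Incubation 35 °C, read at 48 h. MIC = lowest concentration giving >50% turbidity decrease versus growth control. Run three times in triplicate. C. parapsilosis ATCC22019 served as QC.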

The subject of data set [2] is Candida albicans. As to the kind of experiment: Antifungal activity against Candida albicans ATCC 24433 after 48 hrs by M27-A3 CLSI method. Type of data set: functional. In a few lines: as §1
The subject of data set [3] is Candida albicans. Description: Antifungal activity against Candida albicans ATCC 3153 after 48 hrs by M27-A3 CLSI method. The data set is classed as functional. The settings on record: ATCC 3153, 48 h. In a few lines:
as §1

For data set [4], the system named is Candida albicans. As to the kind of experiment: Antifungal activity against Candida albicans ATCC 10231 after 48 hrs by M27-A3 CLSI method. The settings on record: ATCC 10231, 48 h. The data set is classed as functional. In a few lines: as §1
The test system of data set [5] is Candida albicans. Description: Antifungal activity against Candida albicans ATCC 76615 after 48 hrs by M27-A3 CLSI method. The data set is classed as functional. The settings on record: ATCC 76615, 48 h. In a few lines:
as §1

The subject of data set [6] is Candida. As to the kind of experiment: Antifungal activity against Candida sp. after 48 hrs by M27-A3 CLSI method. Type of data set: functional. The essentials: as §1
Data set [7] has as its system Candida parapsilosis. Description: Antifungal activity against Candida parapsilosis after 48 hrs by M27-A3 CLSI method. Type of data set: functional. The settings on record: Lodderomyces parapsilosis. The essentials:
as §1

The subject of data set [8] is Candida parapsilosis. Description: Antifungal activity against Candida parapsilosis ATCC 22019 after 48 hrs by M27-A3 CLSI method. The data set is classed as functional. To be noted: Lodderomyces parapsilosis, ATCC 22019, 48 h. In a few lines: as §1
The subject of data set [9] is Candida parapsilosis. As to the kind of experiment: Antifungal activity against Candida parapsilosis DSM 11224 after 48 hrs by M27-A3 CLSI method. The data set is classed as functional. In a few lines:
as §1

Data set [10] concerns Candida tropicalis. As to the kind of experiment: Antifungal activity against Candida tropicalis after 48 hrs by M27-A3 CLSI method. Type of data set: functional. The essentials: as §1
For data set [11], the system named is Candida tropicalis. As to the kind of experiment: Antifungal activity against Candida tropicalis DSM 11953 after 48 hrs by M27-A3 CLSI method. Type of data set: functional. To be noted: DSM 11953, 48 h. In a few lines:
as §1

In data set [12] the test system is Pichia kudriavzevii. Description: Antifungal activity against Candida krusei after 48 hrs by M27-A3 CLSI method. Type of data set: functional. The essentials:
as §1

For data set [13], the system named is Pichia kudriavzevii. As to the kind of experiment: Antifungal activity against Candida krusei DSM 6128 after 48 hrs by M27-A3 CLSI method. The data set is classed as functional. The settings on record: DSM 6128, 48 h. The essentials: as §1
Data set [14] relates to Nakaseomyces glabratus. As to the kind of experiment: Antifungal activity against Candida glabrata after 48 hrs by M27-A3 CLSI method. The data set is classed as functional. In a few lines: as §1
Data set [15] deals with Nakaseomyces glabratus. Description: Antifungal activity against Candida glabrata PMC 0805 after 48 hrs by M27-A3 CLSI method. The data set is classed as functional. The settings on record: PMC 0805, 48 h. The essentials: as §1
Data set [16] in a line: Cytotoxicity against human U937 cells after 48 hrs by MTT assay. The data set is classed as cell-based, U-937. In a few lines:
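U937 human monocytic cells, 2×10^4 per well, in phenol-red-free RPMI 1640 with 10% FBS, L-glutamine, penicillin and streptomycin. Exposed 48 h at 37 °C, 5% CO2, to compounds dissolved in DMSO at final 8–128 µg mL-1, at least five concentrations, each in three replicates. MTT added for 3–4 h, crystals dissolved, OD read at 570 nm. CC50 taken against DMSO-only control. Means ± SD from three independent experiments.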
On the technique in general: Tetrazolium assays rely on reduction of a dye to a coloured formazan, in cell work by metabolically active cells.

A short description of data set [17]: Selectivity index, ratio of CC50 for human U937 cells to MIC for Candida Sp. The data set is classed as functional, U-937. In a few lines: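 SI = CC50 from the 48 h U937 MTT assay divided by the mean MIC across all Candida species. That MIC comes from CLSI M27-A3 broth microdilution in RPMI 1640, 35 °C, read at 48 h.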
The test system of data set [18] is Pichia kudriavzevii. Description: Antifungal activity against Candida krusei PMC 0613 after 48 hrs by M27-A3 CLSI method. The data set is classed as functional. The essentials: as §1
The test system of data set [19] is Pichia kudriavzevii. Description: Ratio MIC for fluconazole to compound for Candida krusei after 48 hrs by M27-A3 CLSI method. The data set is classed as functional.
The test system of data set [20] is Candida tropicalis. Description: Antifungal activity against Candida tropicalis DSM11953 after 48 hrs by M27-A3 CLSI method.
For data set [21], the system named is Candida tropicalis. As to the kind of experiment: Antifungal activity against Candida tropicalis PMC 0910 after 48 hrs by M27-A3 CLSI method. The data set is classed as functional. To be noted: PMC 0910, 48 h. In a few lines:
as §1

Setting [22] is: Candida albicans, ATCC 24433, 48 h, read-out: MIC.
Setting [23] is: Lodderomyces parapsilosis, DSM 11224, 48 h, read-out: MIC.
Setting [24] is: Pichia kudriavzevii, PMC 0613, 48 h, read-out: MIC.

The term MIC denotes the lowest concentration found to suppress growth. What is called MIC50 is an inhibitory concentration at the 50% level, which refers to growth in some studies and to a panel of isolates in others. Lower therefore signals greater potency. A word on the MIC90: it is the lowest concentration that inhibits either 90% of growth or 90% of the strains tested, depending on the study. What is called CC50 is the concentration that lowers cell viability or growth by half. Low readings indicate greater toxicity to the cells, high ones lower toxicity to the cells. Regarding `O=C(OC(Cn1ccnc1)c1ccccc1)c1ccc(-c2ccccc2)cc1` (racemic), the MIC is 3.7 µg/mL (≈ 10 µM) in data set [1]; 0.37 µg/mL (≈ 1 µM) in data set [2]; 0.25 µg/mL (≈ 0.679 µM) in [3]; 1 µg/mL (≈ 2.71 µM) in data set [4]; 4 µg/mL (≈ 10.9 µM) in data set [5]; 2.1 µg/mL (≈ 5.7 µM) in data set [6]. Also, the MIC in [7] turned out to be 0.7 µg/mL (≈ 1.9 µM); in data set [8], 2 µg/mL (≈ 5.43 µM); in [9] it was 0.33 µg/mL (≈ 0.896 µM); in data set [10], 0.5 µg/mL (≈ 1.36 µM); in data set [11] it was 0.25 µg/mL (≈ 0.679 µM); in data set [12], 4.7 µg/mL (≈ 12.8 µM). The MIC in data set [13] was found to be 2 µg/mL (≈ 5.43 µM); in data set [14] it was 4 µg/mL (≈ 10.9 µM); in [15] it was 4 µg/mL (≈ 10.9 µM); in [18] it was 0.67 µg/mL (≈ 1.82 µM); in [20], 0.58 µg/mL (≈ 1.57 µM). For the same compound, the MIC50 in [1] is 1 µg/mL (≈ 2.71 µM); in data set [6], 0.5 µg/mL (≈ 1.36 µM). Moreover, the MIC90 in [1] came out at 8 µg/mL (≈ 21.7 µM); in data set [6] it was 4 µg/mL (≈ 10.9 µM). In addition, in data set [16], the CC50 at 48 h was > 128 µg/mL. In addition, the “Selectivity Index” value in [17] is given as >44.1. Further, in [19], the Ratio is listed as 5.

Regarding `OC(Cn1cncn1)(Cn1cncn1)c1ccc(F)cc1F` [FLUCONAZOLE], the MIC came to 4.9 µg/mL (≈ 16 µM) in data set [1]; 1 µg/mL (≈ 3.27 µM) in [2] (setting [22]); 16 µg/mL (≈ 52.2 µM) in [3]; 2 µg/mL (≈ 6.53 µM) in [4]; 0.25 µg/mL (≈ 0.816 µM) in data set [5]; 7.9 µg/mL (≈ 25.8 µM) in [6]. Moreover, the MIC in data set [7] stood at 1.6 µg/mL (≈ 5.22 µM); in data set [8], 2 µg/mL (≈ 6.53 µM); in data set [9] (setting [23]), 1 µg/mL (≈ 3.27 µM); in data set [10] it was 3.25 µg/mL (≈ 10.6 µM); in [21] it was 2.5 µg/mL (≈ 8.16 µM); in [11], 1 µg/mL (≈ 3.27 µM). The minimum inhibitory concentration (MIC) in data set [12] came to 26 µg/mL (≈ 84.9 µM); in data set [13], 16 µg/mL (≈ 52.2 µM); in data set [14], 0.87 µg/mL (≈ 2.84 µM); in [15], 0.5 µg/mL (≈ 1.63 µM); in [18] (setting [24]), 12 µg/mL (≈ 39.2 µM). Moreover, the MIC50 in data set [1] is 1 µg/mL (≈ 3.27 µM); in [6], 2 µg/mL (≈ 6.53 µM). The MIC90 in data set [1] and in data set [6] was 16 µg/mL (≈ 52.2 µM) throughout.

Turning to `O=C(OC(Cn1ccnc1)c1ccc(F)cc1)c1ccc(-c2ccccc2)cc1` (single isomer, unassigned; (+)), the minimum inhibitory concentration (MIC) was found to be 64 µg/mL (≈ 166 µM) in data set [2], 35.55 µg/mL (≈ 92 µM) in data set [9], 64 µg/mL (≈ 166 µM) in data set [18] and 32 µg/mL (≈ 82.8 µM) in data set [20].

Take `O=C(OC(Cn1ccnc1)c1ccc(F)cc1)c1ccc(-c2ccccc2)cc1` (racemic): the MIC in [1] was 4.4 µg/mL (≈ 11.4 µM); in [2] it was 1.5 µg/mL (≈ 3.88 µM); in data set [3] it was 0.25 µg/mL (≈ 0.647 µM); in data set [4] it was 8 µg/mL (≈ 20.7 µM); in data set [5], 4 µg/mL (≈ 10.4 µM); in data set [6], 2.5 µg/mL (≈ 6.47 µM). In addition, the MIC in data set [7] worked out at 1.3 µg/mL (≈ 3.36 µM); in data set [8] it was 2 µg/mL (≈ 5.18 µM); in data set [9], 0.42 µg/mL (≈ 1.09 µM); in [10], 4.08 µg/mL (≈ 10.6 µM); in [11], 1 µg/mL (≈ 2.59 µM); in data set [12], 2.25 µg/mL (≈ 5.82 µM). Moreover, the MIC in data set [13] worked out at 4 µg/mL (≈ 10.4 µM); in [14], 1 µg/mL (≈ 2.59 µM); in data set [15] it was 1 µg/mL (≈ 2.59 µM); in data set [18], 0.83 µg/mL (≈ 2.15 µM); in data set [20], 2.17 µg/mL (≈ 5.62 µM). The results for the MIC50 in data set [1] and in [6] were 4 µg/mL (≈ 10.4 µM) and 1 µg/mL (≈ 2.59 µM), respectively. Besides, the MIC90 in data set [1] and in data set [6] was 8 µg/mL (≈ 20.7 µM) throughout. In data set [16], this compound gave a CC50 at 48 h of 41.5 µg/mL (≈ 107 µM). Besides, in data set [17], the “Selectivity Index” value is recorded as 12. Moreover, the Ratio in data set [19] is 11.

As to `O=C(OC(Cn1ccnc1)c1ccc(Cl)cc1)c1ccc(-c2ccccc2)cc1` (racemic), the minimal inhibitory concentration (MIC) is 1.7 µg/mL (≈ 4.22 µM) in data set [1]; 0.25 µg/mL (≈ 0.621 µM) in [2] (setting [22]); 0.125 µg/mL (≈ 0.31 µM) in data set [3]; 1 µg/mL (≈ 2.48 µM) in [4]; 4 µg/mL (≈ 9.93 µM) in data set [5]; 1.9 µg/mL (≈ 4.72 µM) in data set [6]. Also, the MIC was 1.05 µg/mL (≈ 2.61 µM) in data set [7]; 1 µg/mL (≈ 2.48 µM) in data set [8]; 0.25 µg/mL (≈ 0.621 µM) in [9] (setting [23]); 0.89 µg/mL (≈ 2.21 µM) in data set [10]; 1 µg/mL (≈ 2.48 µM) in data set [21]; 0.125 µg/mL (≈ 0.31 µM) in data set [11]. Moreover, the MIC in data set [12] was found to be 3.7 µg/mL (≈ 9.18 µM); in [13] it was 4 µg/mL (≈ 9.93 µM); in data set [14], 1 µg/mL (≈ 2.48 µM); in data set [15] it was 1 µg/mL (≈ 2.48 µM); in data set [18] (setting [24]), 1 µg/mL (≈ 2.48 µM). Further, the MIC50 in [1] and in data set [6] was 1 µg/mL (≈ 2.48 µM) throughout. Moreover, the MIC90 in [1] and in data set [6] was 4 µg/mL (≈ 9.93 µM) throughout. The same compound gave a CC50 at 48 h in data set [16] of 88.3 µg/mL (≈ 219 µM). Moreover, the “Selectivity Index” value in data set [17] worked out at 49.1. The Ratio in data set [19] is 7.
